Sampled rows, rich in hits. Any-hit rate of the full collection: about 1.2%.
PP1 counter = counter-screen for PP5 inhibitors: inhibitors of human PP1-alpha; P62136; purified PP1alpha, OMFP fluorescence; inhibition, % at 6.7 µM; hit rate 0.9% among 320,000; AID 2235;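 active means inhibition above the mean inhibition of all tested compounds plus 3 SD, computed separately for each screening campaign, cut at about 15% in these data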
proCasp3 act = activates human procaspase-3; AID 463141; recombinant procaspase-3 D3A, Ac-DEVD-pNA absorbance 405 nm; hit rate 0.11% among 330,000; activation, % at 8.5 µM;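 active means activation above the mean of all tested compounds plus 3 SD, cut at about 21% in these data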;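 further: 0% = DMSO alone and 100% = DMSO wells spiked with extra 5 µM PC-3 D3A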
Target sequence (P42574 whole entry D9A/D28A/D175A): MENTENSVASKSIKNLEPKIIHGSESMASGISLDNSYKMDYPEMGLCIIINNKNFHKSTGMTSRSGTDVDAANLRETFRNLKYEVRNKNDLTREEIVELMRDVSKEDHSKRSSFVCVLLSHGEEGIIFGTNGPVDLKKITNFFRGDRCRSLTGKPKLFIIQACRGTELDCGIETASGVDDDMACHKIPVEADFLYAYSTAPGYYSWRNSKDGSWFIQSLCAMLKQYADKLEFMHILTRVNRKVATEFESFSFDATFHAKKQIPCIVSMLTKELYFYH
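Assay system: Procaspase-3 D3A mutant, all three cleavage aspartates alanine. Buffer or medium: Zinc-free HEPES saline buffer with Triton X-100. Times: 1 h compound preincubation, 2 h substrate hydrolysis at 25 °C. Measured by: 405 nm absorbance of p-nitroaniline, reads at 0 and 120 min. Read-out basis: percent activation relative to control range. Replicates: singlicate.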
PP5 inh = blocks human protein phosphatase 5 activity. purified PP5c, OMFP substrate fluorescence. inhibition, % at 6.7 µM. P53041. hit rate 0.18% among 320,000;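 active means inhibition above the campaign's mean inhibition across all tested compounds plus 3 SD, cut at about 9.5% in these data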;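 further: 0% = DMSO only and 100% = 100 µM cantharidin control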
procasp7 counter = counter-screen: procaspase-7 (human) activation | recombinant procaspase-7, Ac-DEVD-pNA absorbance 405 nm; D23A/D198A/D206A triple mutant, cannot self-cleave; scale: DMSO 0, 5 µM enzyme 100 | activation, % at 8.5 µM | hit rate 0.093% among 330,000;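 active means percent activation above the screen-wide mean plus 3 SD, cut at about 25% in these data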
Target sequence (P55210 whole entry D23A/D198A/D206A): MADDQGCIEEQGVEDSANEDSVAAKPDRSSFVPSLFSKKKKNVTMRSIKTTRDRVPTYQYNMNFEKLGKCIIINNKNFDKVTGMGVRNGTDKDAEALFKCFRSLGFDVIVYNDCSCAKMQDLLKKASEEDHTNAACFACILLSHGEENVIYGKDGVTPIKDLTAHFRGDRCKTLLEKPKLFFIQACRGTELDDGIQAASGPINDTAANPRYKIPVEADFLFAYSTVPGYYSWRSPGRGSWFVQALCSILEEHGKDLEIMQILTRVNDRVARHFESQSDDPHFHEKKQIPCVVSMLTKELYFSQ
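System: Uncleavable procaspase-7 mutant enzyme; Amount: 2 µM procaspase-7 mutant as dispensed; Schedule: 1 h compound preincubation, 2 h substrate cleavage, 25 °C; Measured by: 405 nm absorbance of p-nitroaniline; Evaluation: percent activation from buffer-corrected 0–120 min absorbance change; Control set: low DMSO alone, high DMSO plus 5 µM PC-7.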
PP5 conf = PP5 (human) inhibition, confirmation | shares compounds with PP5 inh | Purified PP5, fluorogenic phosphatase substrate, fluorescence | inhibition, % at 6.7 µM | hit rate 22% among 460 | AID 2331; in the data active means inhibition above about 9.5%
PP1 inh counter = inhibits human PP1 phosphatase in PP5 counter-screen | shares compounds with PP5 inh | PP1 enzyme, fluorescent phosphatase substrate | inhibition, % at 6.7 µM | hit rate 4% among 460 | AID 2355; in the data active means inhibition above about 16%
PP1 inh confirm = human PP1 phosphatase inhibition, confirmation | shares compounds with PP1 counter | purified PP1alpha, OMFP substrate fluorescence | inhibition, % at 6.7 µM | hit rate 52% among 1,900 | AID 2358;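 active means mean PP1 inhibition above a set limit taken from the earlier primary screen, cut at about 15% in these data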
PP5 inh counter = PP5 phosphatase inhibition, counter-screen for PP1 inhibitors; shares compounds with PP1 counter; purified PP5c, OMFP fluorescence; inhibition, % at 6.7 µM; hit rate 4% among 1,900; AID 2360;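 active means mean PP5 inhibition over triplicate wells above about 9.5% taken from the earlier PP1 screen, limit read from the data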
* hit, by the source's call; / = no result shown.

SMILES	PP1 counter	proCasp3 act	PP5 inh	procasp7 counter	PP1 inh confirm	PP5 inh counter	others
CCOC(=O)c1ccc2c(c1)C1C=CCC1C(C(=O)O)N2 (stereo unspecified)	30*	-7	1	0	12	-2
CN(C)S(=O)(=O)c1ccc(NC(=O)CSc2nnc(-c3ccco3)o2)cc1	/	4	/	7	/	/
O=C(Nc1nc(-c2ccco2)c(-c2ccco2)s1)c1cnccn1	23*	-8	0	-21	12	-2
Cc1ccc(NC(=O)CN(C)C(=O)c2cc(-c3ccco3)nc3ccccc23)cc1	28*	-23	1	-28	0	-1
CCCCCCCCCCCC1=C(O)C(=O)C=C(O)C1=O	46*	8	2	-14	35*	-7
O=C(COc1ccccc1Cl)Nc1ccc(N2CCCC2)cc1	28*	-4	4	-7	-2	-4
NC(=O)CC(NC(=O)c1ccc(Br)cc1)c1ccc(NCCc2ccc(F)cc2)c([N+](=O)[O-])c1 (stereo unspecified)	25*	1	-1	-3	26*	-1
CCOC(=O)c1cnc(SCc2nc(N)nc(Nc3ccc(C)cc3)n2)nc1N	1	-6	5	-2	/	/
O=C(N/N=C/c1ccc2c(c1)OCO2)c1ccc(NC(=O)c2ccc(F)cc2)cc1	19*	2	4	-6	30*	-3
COc1ccc(-c2csc(NC(=O)c3ccccc3NS(=O)(=O)c3ccc(F)c(F)c3)n2)cc1	27*	-2	12*	-2	24*	7
Cc1c(CCC(=O)O)c(=O)oc2c(C)c(OCc3cc4c(cc3Cl)OCO4)ccc12	20*	5	-2	-10	6	-2
O=C(O)CCC(=O)N1CCc2cc(S(=O)(=O)N(CCc3ccccc3)Cc3ccccc3)ccc21	20*	-1	4	9	15*	-4
O=C(NCCCCc1ccccc1)c1ccccc1F	-1	-6	12*	10	/	/	PP5 conf=-1;PP1 inh counter=-2
CCCCCCN(C(=O)CCCCCN1C(=O)NC(c2ccc(-c3ccccc3)cc2)C(C(=O)OCc2ccccc2)=C1C)C(C)C(=O)NCCCC (stereo unspecified)	25*	12	3	-2	23*	4
N#CC1=C2Sc3ccccc3N2CCCC1=O	56*	6	-1	-5	-3	-4
Cc1ccc(OC(=O)CCC(=O)Nc2ccc(C)c(C)c2)cc1	-1	1	3	5	/	/
O=C(COc1ccccc1)Nc1nnc(-c2ccc3c(c2)CCCC3)o1	26*	9	3	9	27*	2
CC[C@]12c3[nH]c4cc(-c5ccco5)ccc4c3CCN1C(=O)[C@@H](CC(=O)NCCCN(C)C)C[C@@H]2C(=O)N1CCN(C(=O)c2ccco2)CC1	/	-9	/	1	/	/
CC(NC(=O)Cc1ccccc1)C(=O)O (stereo unspecified)	-3	-2	-3	-1	/	/
COC(=O)c1cc(CNC(=O)c2ccc(S(=O)(=O)N(C)c3ccccc3)cc2)ccc1OC	-4	9	2	-2	/	/
O=C(O)C1C2CCC(O2)C1C(=O)Nc1ccccc1Br (stereo unspecified)	68*	10	68*	4	25*	33*
Cc1cc(C)nc(SSc2nc(C)cc(C)n2)n1	-4	-21	1	-32	/	/
CCOc1ccccc1CNC(=O)C1CCN(c2nnc(C)c3c(C)n(-c4ccc(C)cc4)nc23)CC1	2	6	0	10	/	/
O=C(c1cc(-c2ccc(F)cc2)nc2ccccc12)N1CCN(C2CCS(=O)(=O)C2)CC1 (stereo unspecified)	0	0	0	13	/	/
O=C(O)c1ccc(NC(=O)c2cn(-c3ccccc3)nc2-c2cccc(Cl)c2)cc1	9	0	5	6	/	/
SMILES	PP1 counter	proCasp3 act	PP5 inh	procasp7 counter	PP1 inh confirm	PP5 inh counter	others
O=C(NNc1ccc(C(F)(F)F)cc1[N+](=O)[O-])c1ccc(NS(=O)(=O)c2ccc(F)cc2)cc1	9	-12	10*	-6	/	/	PP5 conf=3;PP1 inh counter=3
Clc1cccc(OCCN2CCOCC2)c1	4	4	8	0	/	/
CCOC(=O)c1cccc(N2CC3CNC(=O)C2(C(=O)OC)N3C)c1 (stereo unspecified)	/	16	/	12	/	/
COc1cccc(-n2c(SCC(=O)Nc3ccc4c(c3)CCC4)nc3ccccc3c2=O)c1	19*	2	1	-5	4	1
CCCCCCN(C(=O)CCCCCN1C(=O)NC(c2ccc(-c3ccccc3)cc2)C(C(=O)OCc2ccccc2)=C1C)C(C(=O)NCCCC)c1ccc(OCC(=O)OC)c(C(=O)OC)c1 (stereo unspecified)	38*	4	-1	-8	21*	-4
Cc1cccc2c1-c1sc(C(=O)Nc3nccs3)cc1CO2	21*	-4	1	-3	3	-3
O=[N+]([O-])c1cccc(/C=C/c2ccc3cccc(O)c3n2)c1	25*	3	2	7	21*	-7
O=C(COC(=O)Cc1ccc(S(=O)(=O)N2CCOCC2)s1)Nc1ccc(F)cc1F	/	0	/	-10	/	/
COc1ccc2[nH]c(=O)c(CN(Cc3cccs3)S(=O)(=O)c3c(C)ccc4nsnc34)cc2c1	0	5	9.8*	-11	/	/	PP5 conf=1;PP1 inh counter=2
COc1ccc(NC(=O)CN(C)S(=O)(=O)c2ccc(Cl)cc2)cn1	-2	1	-2	-6	/	/
N#Cc1cc2c(nc1SCc1nc3ccccc3[nH]1)CCC2	-1	1	0	-6	/	/
CCOCCCn1c(SCC(=O)NCc2ccco2)nc2c(sc3ccccc32)c1=O	12	4	1	5	/	/
Cc1[nH]n2c(=O)cc(-c3ccc([N+](=O)[O-])cc3)nc2c1-c1ccccc1	45*	11	1	9	35*	2
O=C1C(=O)N(CCO)C(c2ccc(Br)cc2)/C1=C(\O)c1ccccc1 (stereo unspecified)	2	-1	3	0	/	/
Cc1ccc(NC(=O)C(c2ccccc2)N2CCN(CC(=O)N3CCOCC3)CC2)cc1Cl (stereo unspecified)	-3	9	1	-1	/	/
COc1ccc([C@H]2Oc3cc(O)cc(O)c3C(=O)C2[C@@H]2C(=O)c3c(O)cc(O)cc3O[C@@H]2c2ccc(OC)cc2)cc1 (stereo partly specified)	25*	13	5	3	8	4
S=c1[nH]nc(-c2cc(-c3ccccc3)n[nH]2)n1/N=C/c1ccc(Br)s1	28*	1	-2	-4	33*	-2

Bioassay records as filed in PubChem.
